Source: ChEMBL document CHEMBL2331117 (J Med Chem, 2013)

What was measured:
[1] = Plasma concentration in athymic mouse plasma xenografted with human MCF7 cells at 100 mg/kg, po after 8 hrs; type: ADME, organism-based; set-up: dose 100 mg/kg, route oral
[2] = test system: Mus musculus; assay: In vivo inhibition of mTORC1-mediated phosphorylation of 4EBP1 at ([…]) in human MCF7 cells xenografted into athymic nude mouse at 100 mg/kg, po after 8 hrs by Western blotting analysis relative to control; type: functional; details: MCF7, 8 h
Outline: (§1)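 MCF-7 cells (DMEM, 10% FBS) were implanted subcutaneously at 5 × 10^6 cells in 50% cold HBSS/50% growth-factor-reduced matrigel into the hindflank of 5−8 week old female nude mice. At tumor size 40−150 mg, mice received a single oral dose of 100 mg/kg. Tumor lysates were pooled per group. Phospho-AKT (S473, T308), p70S6K (T389), S6 (S240/244) and 4E-BP1 (T37/46) were measured by Western blot normalized to α-tubulin.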

[3] = test system: Mus musculus; assay: In vivo inhibition of mTORC1-mediated phosphorylation of pS6 at (serine 240/244) in human MCF7 cells xenografted into athymic nude mouse at 100 mg/kg, po after 4 hrs by Western blotting analysis relative to control; type: functional; details: MCF7, 4 h; outline: as §1
[4] = test system: Mus musculus; assay: In vivo inhibition of mTORC1-mediated phosphorylation of p70S6K at […] in human MCF7 cells xenografted into athymic nude mouse at 100 mg/kg, po after 32 hrs by Western blotting analysis relative to control; type: functional; details: MCF7, 32 h; outline: as §1
[5] = test system: Mus musculus; assay: In vivo inhibition of mTORC1-mediated phosphorylation of p70S6K at […] in human MCF7 cells xenografted into athymic nude mouse at 100 mg/kg, po after 16 hrs by Western blotting analysis relative to control; type: functional; details: MCF7, 16 h; outline: as §1
[6] = test system: Mus musculus; assay: In vivo inhibition of mTORC1-mediated phosphorylation of p70S6K at […] in human MCF7 cells xenografted into athymic nude mouse at 100 mg/kg, po after 1 hr by Western blotting analysis relative to control; type: functional; details: MCF7, 1 h; outline: as §1
[7] = test system: Mus musculus; assay: In vivo inhibition of mTORC2-mediated phosphorylation of AKT at […] in human MCF7 cells xenografted into athymic nude mouse at 100 mg/kg, po after 4 hrs by Western blotting analysis relative to control; type: functional; details: MCF7, 4 h
Outline: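 Human MCF-7 cells were implanted subcutaneously into the hindflank of female nude mice aged 5−8 weeks, at 5 × 10^6 cells in 50% cold HBSS/50% growth-factor-reduced matrigel. At a tumor size of 40−150 mg, mice got one oral dose. Tumor lysates were pooled per group. Phospho-AKT (T308) was read by Western blot and normalized to α-tubulin.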

[8] = test system: Mus musculus; assay: In vivo inhibition of mTORC2-mediated phosphorylation of AKT at serine 473 in human MCF7 cells xenografted into athymic nude mouse at 100 mg/kg, po after 32 hrs by Western blotting analysis relative to control; type: functional; details: MCF7, 32 h; outline: as §1
[9] = test system: Mus musculus; assay: In vivo inhibition of mTORC2-mediated phosphorylation of AKT at serine 473 in human MCF7 cells xenografted into athymic nude mouse at 100 mg/kg, po after 24 hrs by Western blotting analysis relative to control; type: functional; details: MCF7, 24 h; outline: as §1
[10] = Drug uptake in tumor of athymic mouse xenografted with human PC3 cells at 100 mg/kg, po after 16hrs; type: ADME, organism-based, Neoplasm, PC-3; set-up: dose 100 mg/kg, route oral; details: read-out: Drug uptake
Outline: (§2)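 PC-3 cells (3 × 10⁶, passages 10–14, in ice-cold HBSS) were implanted sc in 5–8 week old male nude mice. Tumors of 200–500 mg received a single oral 100 mg/kg dose. Plasma and tumor were collected at 1, 4, 8, 16, 24 and 32 h and homogenized in buffer. Lysates were pooled per group (n = 5), and phospho-proteins were measured by Western blot normalized to α-tubulin.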

[11] = Drug uptake in tumor of athymic mouse xenografted with human PC3 cells at 100 mg/kg, po after 8 hrs; type: ADME, organism-based, Neoplasm, PC-3; set-up: dose 100 mg/kg, route oral; details: read-out: Drug uptake; outline: as §2
[12] = target: Vascular endothelial growth factor receptor 2 (Homo sapiens, UniProt P35968); assay: Inhibition of KDR (unknown origin)
[13] = target: Focal adhesion kinase 1 (Homo sapiens, UniProt Q05397); assay: Inhibition of FAK (unknown origin)
Outline: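 Part of a 141-protein-kinase selectivity panel run either in house or by an outside contract lab. IC50 is reported as the average of at least two determinations.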

[14] = target: Serine/threonine-protein kinase Chk1 (Homo sapiens, UniProt O14757); assay: Inhibition of CHK1 (unknown origin)
[15] = target: Phosphatidylinositol 4,5-bisphosphate 3-kinase catalytic subunit beta isoform (Homo sapiens, UniProt P42338); assay: Inhibition of PI3Kbeta (unknown origin)
[16] = Oral bioavailability in Beagle dog at 3 mg/kg; type: ADME, organism-based, Canis lupus familiaris; details: in vivo
Outline: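 For single-dose PK, compound was given intravenously and by oral gavage as a solution in EPW (5% ethanol/45% PEG400/water + 1:2 HCl m/m). Doses were 10 mg/kg in female athymic nude mice and 3 mg/kg in female CD rats and male beagle dogs.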

[17] = AUC (0 to infinity) in Beagle dog at 3 mg/kg, po; type: ADME, organism-based, Canis lupus familiaris; set-up: time infinity, dose 3 mg/kg, route oral; details: plasma
Outline: (§3)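 Single-dose PK: female athymic nude mice (10 mg/kg), female CD rats and male beagle dogs (3 mg/kg), male cynomolgus monkeys (3 mg/kg), given iv and by oral gavage. Solution in EPW (5% ethanol/45% PEG400/water), with 1:2 HCl (m/m) for mouse, rat and dog and 1:1.5 HCl (m/m) for monkey. Plasma levels followed over 24 h.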

[18] = AUC (0 to infinity) in cynomolgus monkey at 3 mg/kg, iv; type: ADME, organism-based, Macaca fascicularis; set-up: time infinity, dose 3 mg/kg, route intravenous; details: plasma; outline: as §3
[19] = Tmax in athymic nude mouse at 10 mg/kg, po; type: ADME, organism-based; set-up: dose 10 mg/kg, route oral; details: in vivo
[20] = Drug uptake in tumor of athymic mouse xenografted with human MCF7 cells at 100 mg/kg, po after 24 hrs; type: ADME, organism-based, Neoplasm; set-up: dose 100 mg/kg, route oral; details: in vivo, BLD = below limit of detection
[21] = test system: Plasma; assay: Plasma concentration in athymic mouse plasma xenografted with human PC3 cells at 100 mg/kg, po after 24 hrs; type: ADME, organism-based, PC-3; set-up: dose 100 mg/kg, route oral; details: in vivo, BLD = below limit of detection
[22] = target: Hepatocyte growth factor receptor (Homo sapiens, UniProt P08581); assay: Inhibition of MET (unknown origin)
[23] = target: Dual specificity mitogen-activated protein kinase kinase 1 (Homo sapiens, UniProt Q02750); assay: Inhibition of MEK1 (unknown origin)
[24] = test system: Mus musculus; assay: In vivo inhibition of mTORC1-mediated phosphorylation of p70S6K at […] in human PC3 cells xenografted into athymic nude mouse at 100 mg/kg, po after 24 hrs by Western blotting analysis relative to control; type: functional; details: PC-3, 24 h
Outline: (§4)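 PC-3 cells grown in DMEM with 20% FBS were implanted subcutaneously at 3 × 10^6 cells in ice-cold HBSS into the hindflank of 5−8 week old male nude mice. At tumor size 200−500 mg, mice received a single oral dose of 100 mg/kg. Plasma and tumors were collected at 1, 4, 8, 16, 24 and 32 h. Tumor lysates from each group (n = 5) were pooled. Phospho-proteins were quantified by Western blot and normalized to α-tubulin.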

[25] = test system: Mus musculus; assay: In vivo inhibition of mTORC2-mediated phosphorylation of AKT at serine 473 in human PC3 cells xenografted into athymic nude mouse at 100 mg/kg, po after 16 hrs by Western blotting analysis relative to control; type: functional; details: PC-3, 16 h; outline: as §4

Phosphatidylinositol 4,5-bisphosphate 3-kinase catalytic subunit beta isoform, sequence (P42338 whole entry, canonical isoform): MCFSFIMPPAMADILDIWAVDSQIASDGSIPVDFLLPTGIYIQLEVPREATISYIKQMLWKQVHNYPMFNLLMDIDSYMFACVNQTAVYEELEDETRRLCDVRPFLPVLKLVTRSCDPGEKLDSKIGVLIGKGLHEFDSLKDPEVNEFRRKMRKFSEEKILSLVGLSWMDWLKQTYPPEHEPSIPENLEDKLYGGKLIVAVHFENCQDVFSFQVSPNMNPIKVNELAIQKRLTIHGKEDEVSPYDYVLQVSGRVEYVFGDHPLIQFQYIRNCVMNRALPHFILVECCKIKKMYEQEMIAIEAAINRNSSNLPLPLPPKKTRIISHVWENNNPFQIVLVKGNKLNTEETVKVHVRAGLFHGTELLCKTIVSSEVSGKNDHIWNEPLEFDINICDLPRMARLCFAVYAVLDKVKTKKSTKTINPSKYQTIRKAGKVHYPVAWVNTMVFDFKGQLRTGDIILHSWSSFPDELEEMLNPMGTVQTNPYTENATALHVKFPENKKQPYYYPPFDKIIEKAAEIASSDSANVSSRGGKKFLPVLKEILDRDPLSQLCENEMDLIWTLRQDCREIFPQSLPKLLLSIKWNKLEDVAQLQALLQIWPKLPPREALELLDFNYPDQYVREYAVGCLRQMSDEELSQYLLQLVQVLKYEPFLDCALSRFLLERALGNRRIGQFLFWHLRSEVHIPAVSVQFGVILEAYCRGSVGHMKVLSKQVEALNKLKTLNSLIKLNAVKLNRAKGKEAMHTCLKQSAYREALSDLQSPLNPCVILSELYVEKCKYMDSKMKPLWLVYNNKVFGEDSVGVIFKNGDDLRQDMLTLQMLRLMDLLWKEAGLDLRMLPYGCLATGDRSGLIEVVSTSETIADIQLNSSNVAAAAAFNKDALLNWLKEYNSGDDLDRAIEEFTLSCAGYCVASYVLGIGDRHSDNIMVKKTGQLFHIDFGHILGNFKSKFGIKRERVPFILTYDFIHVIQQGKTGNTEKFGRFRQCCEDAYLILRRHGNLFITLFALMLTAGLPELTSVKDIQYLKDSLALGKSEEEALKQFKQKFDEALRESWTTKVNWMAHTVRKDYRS
Serine/threonine-protein kinase Chk1, sequence (O14757 whole entry, canonical isoform): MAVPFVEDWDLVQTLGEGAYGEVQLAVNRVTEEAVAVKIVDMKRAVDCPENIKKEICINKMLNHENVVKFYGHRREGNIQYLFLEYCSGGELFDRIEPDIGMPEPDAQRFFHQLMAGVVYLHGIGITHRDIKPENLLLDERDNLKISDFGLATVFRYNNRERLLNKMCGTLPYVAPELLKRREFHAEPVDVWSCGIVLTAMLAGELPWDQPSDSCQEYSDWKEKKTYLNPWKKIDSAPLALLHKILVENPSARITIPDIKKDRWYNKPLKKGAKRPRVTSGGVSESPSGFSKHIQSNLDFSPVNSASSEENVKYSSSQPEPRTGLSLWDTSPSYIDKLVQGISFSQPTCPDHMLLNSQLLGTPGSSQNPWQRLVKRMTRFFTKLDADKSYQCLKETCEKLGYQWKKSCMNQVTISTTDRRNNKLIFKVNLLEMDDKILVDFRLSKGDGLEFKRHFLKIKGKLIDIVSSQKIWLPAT
Dual specificity mitogen-activated protein kinase kinase 1, sequence (Q02750 whole entry): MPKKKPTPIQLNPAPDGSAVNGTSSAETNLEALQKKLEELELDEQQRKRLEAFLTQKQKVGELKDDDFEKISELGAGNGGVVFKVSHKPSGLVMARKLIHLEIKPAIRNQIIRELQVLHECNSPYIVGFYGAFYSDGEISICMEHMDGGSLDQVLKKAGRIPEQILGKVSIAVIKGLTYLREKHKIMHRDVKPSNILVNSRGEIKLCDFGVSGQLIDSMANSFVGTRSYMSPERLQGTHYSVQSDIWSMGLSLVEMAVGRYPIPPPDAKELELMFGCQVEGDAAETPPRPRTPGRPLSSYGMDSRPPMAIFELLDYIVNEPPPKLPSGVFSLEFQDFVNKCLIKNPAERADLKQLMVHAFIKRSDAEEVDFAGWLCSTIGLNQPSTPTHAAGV
Vascular endothelial growth factor receptor 2, sequence (P35968 whole entry): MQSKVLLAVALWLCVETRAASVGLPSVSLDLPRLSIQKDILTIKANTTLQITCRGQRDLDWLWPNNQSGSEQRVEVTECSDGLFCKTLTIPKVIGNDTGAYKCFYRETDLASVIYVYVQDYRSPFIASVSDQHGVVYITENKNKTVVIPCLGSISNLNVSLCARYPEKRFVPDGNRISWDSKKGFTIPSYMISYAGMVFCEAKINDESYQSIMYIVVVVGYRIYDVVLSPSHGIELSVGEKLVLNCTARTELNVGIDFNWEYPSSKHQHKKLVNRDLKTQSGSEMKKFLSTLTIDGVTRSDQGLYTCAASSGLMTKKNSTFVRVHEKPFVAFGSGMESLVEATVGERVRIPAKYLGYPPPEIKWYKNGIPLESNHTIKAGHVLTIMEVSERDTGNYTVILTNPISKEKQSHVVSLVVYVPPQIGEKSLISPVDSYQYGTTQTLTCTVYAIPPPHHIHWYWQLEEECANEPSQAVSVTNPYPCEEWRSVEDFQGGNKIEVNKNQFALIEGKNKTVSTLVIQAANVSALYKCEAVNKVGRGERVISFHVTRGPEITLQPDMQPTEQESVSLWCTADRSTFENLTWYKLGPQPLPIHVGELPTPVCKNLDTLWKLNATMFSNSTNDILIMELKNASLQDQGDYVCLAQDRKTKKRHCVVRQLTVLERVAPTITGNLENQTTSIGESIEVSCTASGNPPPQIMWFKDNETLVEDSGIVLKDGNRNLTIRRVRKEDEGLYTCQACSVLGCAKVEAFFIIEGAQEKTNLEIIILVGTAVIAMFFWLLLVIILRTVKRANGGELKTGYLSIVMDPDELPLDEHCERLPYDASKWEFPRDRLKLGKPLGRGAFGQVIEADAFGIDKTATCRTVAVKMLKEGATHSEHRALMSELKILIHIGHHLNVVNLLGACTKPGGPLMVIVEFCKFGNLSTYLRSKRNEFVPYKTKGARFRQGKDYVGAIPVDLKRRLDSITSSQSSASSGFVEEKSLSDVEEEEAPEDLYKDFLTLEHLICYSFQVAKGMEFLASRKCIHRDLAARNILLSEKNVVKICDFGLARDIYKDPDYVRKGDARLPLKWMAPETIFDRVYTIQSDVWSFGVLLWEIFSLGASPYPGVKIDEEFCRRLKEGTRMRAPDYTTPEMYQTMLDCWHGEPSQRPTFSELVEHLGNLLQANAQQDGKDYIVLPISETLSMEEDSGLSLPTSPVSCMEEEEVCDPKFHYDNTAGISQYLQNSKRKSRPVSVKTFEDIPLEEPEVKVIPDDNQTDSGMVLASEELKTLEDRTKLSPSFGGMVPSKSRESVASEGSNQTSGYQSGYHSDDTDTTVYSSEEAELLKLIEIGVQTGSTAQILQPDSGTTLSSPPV
Focal adhesion kinase 1, sequence (Q05397 whole entry): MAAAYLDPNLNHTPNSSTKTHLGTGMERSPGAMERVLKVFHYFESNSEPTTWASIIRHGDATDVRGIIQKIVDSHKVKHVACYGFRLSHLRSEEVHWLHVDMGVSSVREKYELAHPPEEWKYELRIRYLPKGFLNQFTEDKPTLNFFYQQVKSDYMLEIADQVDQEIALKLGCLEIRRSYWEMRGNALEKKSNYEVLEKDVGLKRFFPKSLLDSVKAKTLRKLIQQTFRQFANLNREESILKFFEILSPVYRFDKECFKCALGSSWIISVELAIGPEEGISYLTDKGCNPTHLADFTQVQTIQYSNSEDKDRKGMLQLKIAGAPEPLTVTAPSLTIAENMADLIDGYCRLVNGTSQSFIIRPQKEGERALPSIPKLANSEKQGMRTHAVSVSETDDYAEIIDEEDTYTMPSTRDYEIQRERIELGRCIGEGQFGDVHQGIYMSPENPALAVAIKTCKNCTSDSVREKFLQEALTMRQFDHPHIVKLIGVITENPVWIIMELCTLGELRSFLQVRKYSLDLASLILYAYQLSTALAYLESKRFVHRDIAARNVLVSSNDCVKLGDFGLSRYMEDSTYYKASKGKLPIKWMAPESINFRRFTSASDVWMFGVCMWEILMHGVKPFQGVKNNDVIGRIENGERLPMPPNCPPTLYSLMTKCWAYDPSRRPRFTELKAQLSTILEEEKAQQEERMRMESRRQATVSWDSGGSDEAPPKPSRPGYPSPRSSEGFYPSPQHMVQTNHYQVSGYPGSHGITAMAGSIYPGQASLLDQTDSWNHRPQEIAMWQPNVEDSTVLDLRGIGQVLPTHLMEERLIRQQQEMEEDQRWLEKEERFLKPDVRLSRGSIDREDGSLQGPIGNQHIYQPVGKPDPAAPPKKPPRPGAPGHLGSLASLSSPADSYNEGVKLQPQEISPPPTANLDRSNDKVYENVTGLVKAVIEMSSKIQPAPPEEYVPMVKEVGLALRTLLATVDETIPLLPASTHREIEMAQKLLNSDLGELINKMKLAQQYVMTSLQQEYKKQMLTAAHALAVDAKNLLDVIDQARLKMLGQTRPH

- concentration at 8 h [1]: 16.5 µM
- concentration at 16 h [10]: 7.34 µM
- concentration at 8 h [11]: 25.5 µM
- IC50 [12]: > 3.5 µM
- IC50 [13]: > 3.5 µM
- IC50 [14]: > 3.5 µM
- IC50 [15]: > 5 µM
- bioavailability [16]: 69.6%
- AUC(0-inf) [17]: 7.66 µM·h
- AUC(0-inf) [18]: 1.31 µM·h
- Tmax [19]: 30 min
- Drug uptake [20]: BLD
- Cp [21]: BLD
- IC50 [22]: > 3.5 µM
- IC50 [23]: > 3.5 µM
Structure (SMILES): Cc1c(C(=O)N2CCOc3ccc(-c4ccc(N)nc4)cc3C2)ccc(S(C)(=O)=O)c1F
- inhibition in vivo at 100 mg/kg [2]: 88%
- inhibition in vivo at 100 mg/kg [3]: 94%
- inhibition in vivo at 100 mg/kg [4]: 2%
- inhibition in vivo at 100 mg/kg [5]: 41%
- inhibition in vivo at 100 mg/kg [6]: 85%
- inhibition in vivo at 100 mg/kg [7]: 13%
- inhibition in vivo at 100 mg/kg [8]: 11%
- inhibition in vivo at 100 mg/kg [9]: -49%
- inhibition in vivo at 100 mg/kg [24]: 11%
- inhibition in vivo at 100 mg/kg [25]: 55%
